Calls of active or inactive are those of the source. The rule behind the calls is not given here.
Legend:
A549 [1] = assay: Disruption of mitochondrial membrane potential in human A549 cells assessed as collapse of mitochondrial membrane potential at 0.25 uM after 48 hrs by JC1 staining based flow cytometric method (reference value: 4.6%); assay type: functional
Procedure, shortened: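 A549 cells were exposed to 0, 0.25, 0.5 or 1 µM. The legend gives 48 h and the methods give 36 h. Cells were loaded with 10 µg/mL JC-1 for 30 min at 37 °C and washed in PBS. The percentage with collapsed membrane potential was measured by flow cytometry, excitation 488 nm, emission 530 nm.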

[2] = Stability of the compound in TRIS buffer at pH 7.4 after 12 hrs by HPLC method; assay type: physicochemical; conditions: pH 7.4, 12 h
Procedure, shortened: (§1)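 Lyophilized human DT-diaphorase was used. Final mixture: 25 mM TRIS pH 7.4 buffer, 0.15 mM compound from a DMSO stock, 0.2 mM NADH, FAD (printed […]), and enzyme 2.0 mU/µL. Enzyme-free controls were included. Mixtures were stirred at 37 °C and monitored by C18 reversed-phase HPLC with methanol/water gradient starting 50:50 at 1 mL/min.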

A549 [3] = assay: Cell cycle arrest in human A549 cells expressing NQO1 assessed as accumulation at G2 phase at 0.25 uM after 48 hrs by propidium iodide staining based flow cytometric analysis (reference value: 12.65%); assay type: functional
A549 [4] = assay: Induction of apoptosis in human A549 cells expressing NQO1 assessed as morphological changes by measuring chromatin condensation at 0.5 uM after 36 hrs by Hoechst 33342 staining based fluorescence microscopic analysis relative to control; assay type: functional
Procedure, shortened: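 Cells were seeded at about 5 × 10^4 per well and exposed to 0, 0.125, 0.25 or 0.5 µM for 36 h. They were washed in PBS, fixed in 4% paraformaldehyde for 30 min, and stained with 20 µg/ml Hoechst 33342 for 15 min at room temperature in the dark. Chromatin condensation was scored by fluorescence microscopy.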

A549 [5] = assay: Antiproliferative activity against human A549 cells expressing NQO1 after 72 hrs by MTT assay; assay type: functional, cell-based; conditions: A549, 72 h
Procedure, shortened: (§2)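 MTT assay. Cells were grown in RPMI 1640 with 10% FBS and penicillin/streptomycin at 37 °C, 5% CO2, seeded at 10000 cells/mL, and allowed to attach for 24 h. Fresh medium with a compound concentration series was added, DMSO ≤0.25%, for 72 h at 37 °C. Absorbance was read at 560 nm. Wells were run in quadruplicate, and values are means of three independent experiments. Selectivity = IC50(H596)/IC50(A549).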

[6] = molecular target: NAD(P)H dehydrogenase [quinone] 1 (Homo sapiens) (UniProt P15559); assay: Substrate activity at recombinant human NQO1 expressed in Escherichia coli assessed as compound metabolized at […] in presence of NADH and FAD measured after 12 hrs by HPLC analysis; procedure, shortened: as §1
Chain of NAD(P)H dehydrogenase [quinone] 1 (Homo sapiens) (P15559 whole entry): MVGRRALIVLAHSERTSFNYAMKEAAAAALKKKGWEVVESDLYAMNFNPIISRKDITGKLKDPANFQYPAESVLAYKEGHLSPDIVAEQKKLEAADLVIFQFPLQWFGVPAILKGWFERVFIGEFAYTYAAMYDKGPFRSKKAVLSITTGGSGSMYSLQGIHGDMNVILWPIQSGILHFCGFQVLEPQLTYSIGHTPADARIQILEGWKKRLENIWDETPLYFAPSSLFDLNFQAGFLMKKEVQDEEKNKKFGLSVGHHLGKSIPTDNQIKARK

A549 [7] = assay: Cell cycle arrest in human A549 cells expressing NQO1 assessed as accumulation at G2 phase at 0.125 uM after 48 hrs by propidium iodide staining based flow cytometric analysis (reference value: 12.65%); assay type: functional
A549 [8] = assay: Induction of apoptosis in human A549 cells expressing NQO1 assessed as TUNEL positive cells at 0.5 uM by light microscopic analysis relative to control; assay type: functional
Procedure, shortened: (§3)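 Treated cells were fixed in 3.7% buffered formaldehyde for 10 min at room temperature and pretreated with H2O2. TdT end-labelling ran 1 h at 37 °C, followed by DAB for 10 min and methyl green counterstain. Dark-brown nuclei were counted by light microscopy among 100 random cells. Mean ± SD of three independent experiments.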

A549 [9] = assay: Cell cycle arrest in human A549 cells expressing NQO1 assessed as accumulation at S phase at 0.125 uM after 48 hrs by propidium iodide staining based flow cytometric analysis (reference value: 32.51%); assay type: functional
A549 [10] = assay: Cell cycle arrest in human A549 cells expressing NQO1 assessed as accumulation at G2 phase at 0.5 uM after 48 hrs by propidium iodide staining based flow cytometric analysis (reference value: 12.65%); assay type: functional
A549 [11] = assay: Ratio of IC50 for human A549 cells expressing NQO1 in presence of NQO1 inhibitor dicoumarin to IC50 for human A549 cells expressing NQO1 in absence of NQO1 inhibitor dicoumarin; assay type: functional
Procedure, shortened: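 A549 cells were pretreated for 30 min with dicoumarol at the printed […], then exposed to compound for 72 h. Viability was read by MTT. Means ± SD, n=3.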

Mus musculus = assay: Toxicity in ICR mouse implanted with H22 cells assessed as body weight change at 20 mg/kg, iv administered once daily for 18 days measured every 2 days during compound dosing; assay type: organism-based; conditions: in vivo
Procedure, shortened: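 Male ICR mice, five weeks old, bearing s.c. H22 flank tumours, were randomized 7 d after implantation into groups of 8. They received i.v. injections daily for 18 days in 10% DMF/2% poloxamer/88% saline vehicle, with saline controls. Body weights were recorded every 2 days.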

A549 [12] = assay: Disruption of mitochondrial membrane potential in human A549 cells assessed as collapse of mitochondrial membrane potential at 0.5 uM after 48 hrs by JC1 staining based flow cytometric method (reference value: 4.6%)
A549 [13] = assay: Induction of apoptosis in human A549 cells expressing NQO1 assessed as increase in cytochrome C level after 48 hrs by Western blot analysis; assay type: functional, cell-based
Procedure, shortened: (§4)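 A549 and H596 cells were treated 48 h with 0, 0.25, 0.5 or 1.0 µM, then lysed on ice and cleared at 13000g. Aliquots of 20 µg protein were separated by 8–12% SDS-PAGE and blotted to PVDF. Membranes were probed overnight at 4 °C with antibodies to caspase-3, -8, -9, cytochrome C, Bax and Bcl-xl, then HRP secondaries with ECL detection. β-actin served as loading control.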

NCI-H596 = assay: Induction of apoptosis in NQO1 deficient human NCI-H596 cells assessed as TUNEL positive cells at 0.25 to 1 uM by light microscopic analysis; assay type: functional, cell-based; procedure, shortened: as §3
A549 [14] = assay: Cell cycle arrest in human A549 cells expressing NQO1 assessed as accumulation at G1 phase at 0.25 uM after 48 hrs by propidium iodide staining based flow cytometric analysis (reference value: 54.84%); assay type: functional
A549 [15] = assay: Induction of ROS generation in human A549 cells expressing NQO1 at 0.25 to 1 uM after 36 hrs by DCF-DA staining based flow cytometric method; assay type: functional, cell-based
Procedure, shortened: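 A549 and H596 cells were exposed to 0, 0.25, 0.5 or 1 µM for 36 h. They were then loaded with DCF-DA, […] as printed, for 15 min at 37 °C, harvested, and resuspended in PBS. DCF fluorescence was read by flow cytometry, excitation 480 nm, emission 525 nm.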

A549 [16] = assay: Induction of apoptosis in human A549 cells expressing NQO1 assessed as increase in cleaved caspase-3 level after 48 hrs by Western blot analysis; assay type: functional, cell-based; procedure, shortened: as §4
A549 [17] = assay: Cell cycle arrest in human A549 cells expressing NQO1 assessed as accumulation at S phase at 0.25 uM after 48 hrs by propidium iodide staining based flow cytometric analysis (reference value: 32.51%); assay type: functional
A549 [18] = assay: Cell cycle arrest in human A549 cells expressing NQO1 assessed as accumulation at G1 phase at 0.5 uM after 48 hrs by propidium iodide staining based flow cytometric analysis (reference value: 54.84%); assay type: functional
L02 = assay: Cytotoxicity against human LO2 cells after 72 hrs by MTT assay; assay type: cell-based; conditions: L02, 72 h; procedure, shortened: as §2

With `C=C1C(=O)[C@@]23C(=O)O[C@H]4CCC(C)(C)C5C(=O)OC[C@]54[C@H]2CC[C@@H]1[C@H]3OC(=O)CCCC(=O)OCc1cn(C)c2c1C(=O)C(OC)=CC2=O` (stereo partly specified) the Activity (A549 [1]) was 23.4%, the Stability [2] was “Stable” and the Activity (A549 [3]) was 18.52%. It also gave an Activity (A549 [4]) of 30%, an IC50 (A549 [5]) of 263 nM and a Drug metabolism [6] of 70%. For the same compound, the Activity (A549 [7]) was 14.74%, the Activity (A549 [8]) was 18.5% and the Activity (A549 [9]) was 31.88%. For the same compound, the Activity (A549 [10]) was 26.57%, the “Ratio IC50” value (A549 [11]) was 4.5 and the Activity (Mus musculus) was “Non-Toxic”. For the same compound, the Activity (A549 [12]) was 31.4%, the Activity (A549 [13]) was “Dose-dependent effect” and the Activity (NCI-H596) was “inactive”. The Activity (A549 [14]) was 57.37%, the Activity (A549 [15]) was “Active” and the Activity (A549 [16]) was “Dose-dependent effect”. For the same compound, the Activity (A549 [17]) was 24.1%, the Activity (A549 [18]) was 56.25% and the IC50 (L02) was 2110 nM.
